# According to PMC3825860 (Journal of Ginseng Research, 2013):
# Columns and labels:
# [1] = assay type: in vivo, human
# Outline: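 10 healthy male Korean volunteers, fasted from the night before until 1 PM, took 9 g extract orally with 100 mL water at 8 AM. Heparinised blood was drawn predose and at 4–14 h hourly, 24 and 36 h, and plasma was stored at -70℃. LC-MS/MS used a digoxin internal standard, an ODS column with methanol:water gradient, and 2–100 ng/mL plasma standards. Non-compartmental analysis used trapezoidal AUC, reported as mean±SD.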
# [2] = oral ginseng powder, healthy men, some individual variation; cited from earlier work
"AUC(0-inf) ([1]; male, human, plasma, po)","AUC(0-t) ([1]; male, human, plasma, po)","half-life ([1]; male, human, plasma, po)","plasma concentration at 36 h after taking the extract ([1]; single oral 9 g Korean Red Ginseng extract, detected in 8 subjects)",Compound,time of detection after oral administration [2]
308 ± 146 ng·h/mL,102 ± 51 ng·h/mL,58.5 ± 14.3 h,,"CC(C)=CCC[C@](C)(O[C@@H]1O[C@H](CO[C@@H]2O[C@H](CO)[C@@H](O)[C@H](O)[C@H]2O)[C@@H](O)[C@H](O)[C@H]1O)[C@H]1CC[C@]2(C)[C@@H]1[C@H](O)C[C@@H]1[C@@]3(C)CC[C@H](O[C@@H]4O[C@H](CO)[C@@H](O)[C@H](O)[C@H]4O[C@@H]4O[C@H](CO)[C@@H](O)[C@H](O)[C@H]4O)C(C)(C)[C@@H]3CC[C@]12C [Ginsenoside Rb1, ginsenoside Rb1]",
,,,0.90 ± 0.74 ng/mL,"CC(C)=CCC[C@](C)(O[C@@H]1O[C@H](CO)[C@@H](O)[C@H](O)[C@H]1O)[C@H]1CC[C@]2(C)[C@@H]1[C@H](O)C[C@@H]1[C@@]3(C)CC[C@H](O)C(C)(C)[C@@H]3CC[C@]12C [Compound K, 20-O-β-Ɗ-glucopyranosyl-20(S)-protopanaxadiol]",8 h
